# Assay results of several laboratories.
# Lines come from different studies, so protocols differ.
# Target: Serine/threonine-protein kinase Nek3 (NEK3, Homo sapiens, UniProt P51956)
# Residues used in one study (P51956 1-506): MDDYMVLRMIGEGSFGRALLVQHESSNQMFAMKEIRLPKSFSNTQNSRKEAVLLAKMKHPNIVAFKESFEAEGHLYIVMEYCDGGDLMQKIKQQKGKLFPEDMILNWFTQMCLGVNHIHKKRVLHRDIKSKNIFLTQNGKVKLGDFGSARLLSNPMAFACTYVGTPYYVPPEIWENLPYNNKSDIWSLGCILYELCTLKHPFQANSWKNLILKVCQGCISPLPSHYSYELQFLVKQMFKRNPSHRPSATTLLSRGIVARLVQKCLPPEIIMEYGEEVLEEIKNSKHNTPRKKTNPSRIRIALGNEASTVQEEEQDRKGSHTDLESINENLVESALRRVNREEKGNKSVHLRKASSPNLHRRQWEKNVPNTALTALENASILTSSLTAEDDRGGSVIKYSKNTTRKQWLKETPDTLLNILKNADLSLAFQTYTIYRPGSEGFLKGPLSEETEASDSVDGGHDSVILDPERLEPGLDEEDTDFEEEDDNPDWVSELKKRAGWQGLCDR
Compound,effect on,method,concentration,remaining binding [%]
O=C(O)[C@H]1[C@H](Cn2nnc3ccccc3c2=O)CC[C@@H]1C(=O)c1ccc(OCCC2CCOCC2)cc1,cell-free assay,competition with immobilised ligand,1 µM,86
O=C(Nc1c[nH]nc1C(=O)NC1CCNCC1)c1cc(F)cc(F)c1,binding,competition with immobilised ligand,1 µM,100
Cc1nccc(COC(=O)N2C[C@@H]3[C@@H](CNC(=O)c4ccc5[nH]nnc5c4)[C@@H]3C2)n1,cell-free assay,competition with immobilised ligand,1 µM,100
N[C@@H]1CCN(c2nccc(-c3cnn4ncccc34)n2)C1,binding,,1 µM,95
N#CC1(c2ccccn2)CCN(Cc2cc(C(=O)N3CCCC3)c(=O)n3ccccc23)CC1,cell-free assay,competition with immobilised ligand,1 µM,83
CC1CCCN1c1nccc(-c2cnn3ncccc23)n1 (stereo not drawn),binding,,1 µM,82
c1ccc(N2CCN(Cc3nc4ccccc4[nH]3)CC2)nc1,binding,competition with immobilised ligand,1 µM,100
O=C(c1ccc(Nc2ncc(Cl)c(-c3cc4ccccc4s3)n2)cc1)N1CCC(N2CCCC2)CC1,binding,competition with immobilised ligand,1 µM,1.3
CN(CCCC(F)(F)F)c1nccc(-c2cnn3ncccc23)n1,binding,,1 µM,100
COc1ncc2cc3ccccc3nc2c1C#N,cell-free assay,competition with immobilised ligand,5 µM,100
Cc1cnc(Nc2ccc(C(=O)N3CCC(N4CCCC4)CC3)cc2)nc1-c1cc2ccccc2s1,binding,competition with immobilised ligand,1 µM,2.4
COc1cnc(Nc2cccc(S(N)(=O)=O)c2)nc1N1CCN(c2ccccc2)C(=O)C1,binding,competition with immobilised ligand,1 µM,30
C=CC(=O)N1CCC(C(=O)NCC(=O)N2CCN(c3nc(-c4cnc(N)nc4C(F)F)nc(N4CCOCC4)n3)CC2)CC1,binding,competition with immobilised ligand,1 µM,51
CN(C)c1nccc(-c2cnn3ncccc23)n1,binding,,1 µM,100
O=C(NCCCN1CCOCC1)c1ccc(Nc2ncc(Cl)c(-c3ccc(Cl)s3)n2)cc1,binding,competition with immobilised ligand,1 µM,0.5
COc1cc(-c2cn(C3CCc4ccccc4N(CC(F)(F)F)C3=O)nn2)ccc1-n1ccc(C)n1 (stereo not drawn),cell-free assay,competition with immobilised ligand,1 µM,100
c1cncc(-c2cccc(Nc3nccc(NC4CCCCC4)n3)c2)c1,binding,competition with immobilised ligand,10 µM,56
C[C@@H]1CCN(c2nccc(-c3cnn4ncccc34)n2)C1,binding,,1 µM,81
C[C@@H](c1ccc(-n2cnc3c(N)ncnc32)cc1)N1CCc2nn(C)c(Cc3ccccc3)c2C1=O,binding,competition with immobilised ligand,0.1 µM,30
c1cnn2ncc(-c3ccnc(N4CCC45COC5)n3)c2c1,binding,,1 µM,64
CCCOc1ccc([C@@H]2[C@@H](C(=O)O)[C@H](c3ccc4c(c3)OCO4)CN2CC(=O)Nc2c(CC)cccc2CC)cc1,cell-free assay,competition with immobilised ligand,1 µM,100
